Our source for the EC50, CC50 and selectivity ratio values is ChEMBL document CHEMBL4024801, “Synthesis and Structure-Activity Relationship (SAR) Studies of Novel Pyrazolopyridine Derivatives as Inhibitors of Enterovirus Replication” (J Med Chem, 2018).

One data set concerns Coxsackievirus B3. The experiment in a line: Antiviral activity against Coxsackievirus B3 infected in human HeLa-RW cells assessed as protection against virus-induced cytopathic effect after 3 to 4 days by crystal violet staining-based spectrophotometric method. Conditions: Enterovirus B. It is filed as functional, cell-based. In short, it runs like this:
(§1)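 HeLa-RW cells grown in DMEM with penicillin, streptomycin, glutamine and 10% FBS. They were infected at a low MOI pre-set to give full CPE in 3-4 days. Compound in DMSO was added as serial 2-fold dilutions (7 points), each in triplicate. When control CPE was maximal, cells were fixed with 4% formaldehyde, stained with 0.25% crystal violet and read at OD590. EC50 came from a four-parameter or sigmoidal fit.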

A further data set relates to LLC-MK2. In words: Cytotoxicity against monkey LLC-MK2 cells after 3 to 4 days by crystal violet staining-based spectrophotometric method. The note with it: rhesus monkey. The data set is classed as cell-based, Macaca mulatta. In short, it runs like this: (§2)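 Uninfected cells (HeLa-RW or LLC-MK2, in DMEM with penicillin, streptomycin, glutamine and 10% FBS) were exposed to serial 2-fold compound dilutions for the same period as the CPE assay. They were then fixed with formaldehyde, stained with crystal violet and read by OD590 spectrophotometry to derive CC50. Values are means ± s.d. of 3 experiments, or the average of triplicates in one.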

A further data set concerns Poliovirus 3. In words: Antiviral activity against Poliovirus 3 infected in human HeLa-RW cells assessed as protection against virus-induced cytopathic effect after 3 to 4 days by crystal violet staining-based spectrophotometric method. It is filed as functional, cell-based. Conditions: Enterovirus C. The procedure, abridged: as §1
A short description of data set [1]: Selectivity index, ratio of CC50 for human HeLa-RW cells to EC50 for Coxsackievirus B3. It is filed as toxicity. The note with it: read-out: Ratio CC50/EC50. In short, it runs like this:
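HeLa-RW cells in DMEM with 10% FBS were used for both arms. For EC50, cells were infected with CVB3-H3 at a low MOI giving full CPE in 3–4 days and exposed to 2-fold compound dilutions, in triplicate, with a 7-point fit. For CC50, uninfected cells got 2-fold dilutions for the same period. Both arms were fixed, crystal violet-stained and read at OD590.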

Data set [2] in a line: Selectivity index, ratio of CC50 for monkey LLC-MK2 cells to EC50 for Enterovirus A71. The data set is classed as toxicity. The note with it: read-out: Ratio CC50/EC50. In short, it runs like this:
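LLC-MK2 cells in DMEM with 10% FBS were used for both arms. For EC50, cells were infected with EV-A71 at a low MOI giving full CPE in 3–4 days and exposed to 2-fold compound dilutions, in triplicate. For CC50, uninfected cells got 2-fold dilutions for the same period. Both arms were formaldehyde-fixed, crystal violet-stained and read at OD590.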

Data set [3] in a line: Cytotoxicity against human HeLa-RW cells after 3 to 4 days by crystal violet staining-based spectrophotometric method. Conditions: hela-rw. It is filed as cell-based. The procedure, abridged: as §2
Another data set has as its system Enterovirus A71. In words: Antiviral activity against Enterovirus A71 infected in monkey LLC-MK2 cells assessed as protection against virus-induced cytopathic effect after 3 to 4 days by crystal violet staining-based spectrophotometric method. It is filed as functional, cell-based. Conditions: Enterovirus A. In short, it runs like this: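 EV-A71 was tested in LLC-MK2 cells grown in DMEM with 10% FBS, penicillin, streptomycin and glutamine, at a low MOI preset to give full CPE in 3–4 days. Compound was dissolved in DMSO and diluted 2-fold, in triplicate. Cells were fixed with formaldehyde when control CPE was maximal, then stained with crystal violet and read at OD590. EC50 came from a 7-point four-parameter or sigmoidal fit.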

For the next data set, the system named is Poliovirus 1. In words: Antiviral activity against Poliovirus 1 infected in human HeLa-RW cells assessed as protection against virus-induced cytopathic effect after 3 to 4 days by crystal violet staining-based spectrophotometric method. The data set is classed as functional, cell-based. The note with it: Enterovirus C. The procedure, abridged: as §1

Each structure is given as a SMILES string.

Take `CC(C)n1ccc2c(C(=O)Nc3cccnc3)cc(-c3cccs3)nc21`: the 50% effective concentration (EC50) was 1.3 µM in the data set with Coxsackievirus B3, over 10 µM in the data set with Poliovirus 3, 0.8 µM in the data set on Enterovirus A71 and over 10 µM with Poliovirus 1. Also, the CC50 in the data set on LLC-MK2 was 25 µM; in data set [3], 18 µM. The results for the selectivity ratio in data set [1] and in data set [2] were 13.8 and 31.3, respectively.
`CC(C)n1ncc2c(C(=O)Nc3ccccn3)cc(-c3ccccc3)nc21`: the EC50 in the data set on Coxsackievirus B3 was 1.6 µM; with Poliovirus 3, over 25 µM; in the data set with Enterovirus A71, 0.7 µM; in the data set with Poliovirus 1, over 25 µM. For the same compound, the 50% cytotoxic concentration (CC50) in the data set with LLC-MK2 came out at 12.5 µM; in data set [3], 18.8 µM. For the same compound, the selectivity ratio stood at 11.8 in data set [1] and 17.9 in data set [2].
With `CC(C)n1ncc2c(C(=O)Nc3ncccn3)cc(-c3cccs3)nc21`, the EC50 with Coxsackievirus B3 was 0.6 µM; in the data set on Poliovirus 3, over 10 µM; in the data set with Enterovirus A71 it was 0.5 µM; in the data set with Poliovirus 1 it was over 10 µM. For the same compound, the CC50 stood at 75 µM with LLC-MK2 and 37.5 µM in data set [3]. The figures for the selectivity ratio in data set [1] and in data set [2] were 62.5 and 150, respectively.
For `CC(C)n1ncc2c(C(=O)Nc3ccc(F)cc3)cc(C3CC3)nc21`, the EC50 in the data set with Coxsackievirus B3 was 3.3 µM; in the data set with Poliovirus 3 it was over 25 µM; in the data set on Enterovirus A71, 3.2 µM; in the data set with Poliovirus 1 it was over 25 µM. Further, the values for the half-maximal cytotoxic concentration (CC50) (in the data set on LLC-MK2; in data set [3]) were 12.5 µM and 10 µM, respectively. For the same compound, the selectivity ratio in data set [1] was 3; in data set [2] it was 3.9.
As to `CC(C)n1ncc2c(NS(=O)(=O)c3ccc(F)cc3)cc(-c3cccs3)nc21`, the EC50 in the data set with Coxsackievirus B3, in the data set with Poliovirus 3, in the data set on Enterovirus A71 and in the data set with Poliovirus 1 was over 10 µM each time.
Consider `CC(C)n1ncc2c(C(=O)N(C)c3ccccn3)cc(-c3cccs3)nc21`, for which the EC50 in the data set with Coxsackievirus B3 is over 25 µM; with Poliovirus 3, over 10 µM; with Enterovirus A71, over 10 µM; with Poliovirus 1, over 10 µM.
Turning to `CC(C)n1ncc2c(C(=O)Nc3ccc(F)c(F)c3)cc(-c3cccs3)nc21`, the concentration giving a half-maximal response (EC50) with Coxsackievirus B3 is 1.3 µM; with Poliovirus 3, over 10 µM; with Enterovirus A71, over 25 µM; in the data set on Poliovirus 1, over 10 µM. The cytotoxic concentration (CC50) (in the data set with LLC-MK2; in data set [3]) was over 200 µM each time. Further, the selectivity ratio in data set [1] was over 154.
`CC(C)n1ncc2c(C(=O)Nc3ccccc3C(F)(F)F)cc(-c3cccs3)nc21`: the EC50 with Coxsackievirus B3, with Poliovirus 3, in the data set on Enterovirus A71 and in the data set on Poliovirus 1 was over 10 µM throughout.
Turning to `CC(C)n1ncc2c(C(=O)Nc3cc(F)cc(F)c3)cc(-c3cccs3)nc21`, the EC50 in the data set with Coxsackievirus B3, in the data set with Poliovirus 3, in the data set with Enterovirus A71 and in the data set with Poliovirus 1 was over 10 µM throughout.
On to `CC(C)n1ccc2c(C(=O)Nc3ccncc3)cc(-c3cccs3)nc21`, for which the half-maximal effective concentration (EC50) in the data set with Coxsackievirus B3, in the data set with Poliovirus 3, with Enterovirus A71 and in the data set on Poliovirus 1 was over 10 µM throughout.
As to `CC(C)n1ncc2c(C(=O)Nc3ccccc3F)cc(-c3ccccn3)nc21`, the EC50 with Coxsackievirus B3 is 6.9 µM; in the data set on Poliovirus 3, over 25 µM; in the data set with Enterovirus A71 it was over 10 µM; in the data set with Poliovirus 1 it was over 25 µM. For the same compound, the half-maximal cytotoxic concentration (CC50) is 100 µM in the data set with LLC-MK2 and over 200 µM in data set [3]. The selectivity ratio in data set [1] was over 29.
Take `CC(C)n1ncc2c(C(=O)Nc3ccc(S(N)(=O)=O)cc3)cc(-c3cccs3)nc21`: the EC50 in the data set with Coxsackievirus B3, in the data set on Poliovirus 3, in the data set on Enterovirus A71 and in the data set with Poliovirus 1 was over 10 µM in each case.
Take `CC(C)n1ncc2c(C(=O)Nc3ccccc3F)cc(-c3cnco3)nc21`: the concentration giving a half-maximal response (EC50) in the data set with Coxsackievirus B3, in the data set with Poliovirus 3, in the data set on Enterovirus A71 and in the data set on Poliovirus 1 was over 10 µM each time.
Consider `CC(C)n1ncc2c(-c3nc4ccc(F)cc4o3)cc(-c3cccs3)nc21`, for which the EC50 with Coxsackievirus B3, in the data set with Poliovirus 3, in the data set with Enterovirus A71 and with Poliovirus 1 was over 10 µM in each case.
`CC(C)n1ncc2c(C(=O)Nc3ccccc3F)cc(-c3nccs3)nc21`: the concentration for a half-maximal effect (EC50) in the data set with Coxsackievirus B3, with Poliovirus 3, in the data set on Enterovirus A71 and in the data set on Poliovirus 1 was over 10 µM in each case.
On to `CC(C)n1nnc2c(C(=O)Nc3ccc(F)cc3)cc(-c3cccs3)nc21`, for which the half-maximal effective concentration (EC50) with Coxsackievirus B3, with Poliovirus 3, with Enterovirus A71 and in the data set with Poliovirus 1 was over 10 µM throughout.
On to `CC(C)n1ncc2c(C(=N)Nc3ccc(F)cc3)cc(-c3cccs3)nc21`, for which the 50% effective concentration (EC50) in the data set on Coxsackievirus B3, in the data set with Poliovirus 3, with Enterovirus A71 and with Poliovirus 1 was over 10 µM throughout.
Turning to `CC(C)n1ncc2c(C(=O)Nc3cccc(S(N)(=O)=O)c3)cc(C3CC3)nc21`, the EC50 with Coxsackievirus B3, with Poliovirus 3, with Enterovirus A71 and in the data set on Poliovirus 1 was over 10 µM each time.
As to `CC(C)n1ncc2c(C(=O)Nc3ccccc3F)cc(-c3cccnc3)nc21`, the EC50 with Coxsackievirus B3 is 7 µM; with Poliovirus 3 it was over 25 µM; in the data set on Enterovirus A71, over 10 µM; with Poliovirus 1 it was over 25 µM. The CC50 amounted to 50 µM in the data set with LLC-MK2 and 37.5 µM in data set [3]. The selectivity ratio in data set [1] stood at 5.4.
For the compound `CC(C)n1ncc2c(C(=S)Nc3ccc(F)cc3)cc(-c3cccs3)nc21`, the concentration giving a half-maximal response (EC50) in the data set on Coxsackievirus B3, with Poliovirus 3, in the data set on Enterovirus A71 and with Poliovirus 1 was over 10 µM throughout.
On to `CC(C)n1cnc2c(C(=O)Nc3ccc(F)cc3)cc(-c3cccs3)nc21`, for which the concentration for a half-maximal effect (EC50) in the data set on Coxsackievirus B3, in the data set with Poliovirus 3, in the data set with Enterovirus A71 and with Poliovirus 1 was over 10 µM throughout.
Consider `CC(C)n1ncc2c(C(=O)Nc3ccc(C(F)(F)F)cc3)cc(-c3cccs3)nc21`, for which the EC50 in the data set on Coxsackievirus B3, with Poliovirus 3, in the data set on Enterovirus A71 and in the data set with Poliovirus 1 was over 25 µM each time.
As to `CC(C)n1ccc2c(C(=O)Nc3ccc(F)cc3)cc(-c3cccs3)nc21`, the EC50 with Coxsackievirus B3 was 3.1 µM; with Poliovirus 3, over 25 µM; with Enterovirus A71 it was over 25 µM; with Poliovirus 1, over 25 µM. Besides, the half-maximal cytotoxic concentration (CC50) (in the data set on LLC-MK2; in data set [3]) was over 200 µM in each case. In data set [1], the selectivity ratio was over 64.5.
Regarding `CC(C)n1ncc2c(C(=O)Nc3ccccc3F)cc(-c3ccncc3)nc21`, the EC50 in the data set on Coxsackievirus B3 is 5.1 µM; with Poliovirus 3, over 25 µM; in the data set on Enterovirus A71, over 10 µM; in the data set with Poliovirus 1 it was over 25 µM. For the same compound, the half-maximal cytotoxic concentration (CC50) with LLC-MK2 stood at 45 µM; in data set [3], 37.5 µM. The selectivity ratio in data set [1] was 7.4.
In the case of `CC(C)n1ncc2c(C(=N)Nc3cccnc3)cc(-c3cccs3)nc21`, the EC50 in the data set with Coxsackievirus B3, with Poliovirus 3, in the data set on Enterovirus A71 and in the data set with Poliovirus 1 was over 10 µM in each case.
Turning to `CC(C)n1ncc2c(NC(=O)c3cc(-c4cccs4)nc4c3cnn4C(C)C)cc(-c3cccs3)nc21`, the EC50 with Coxsackievirus B3, in the data set with Poliovirus 3, with Enterovirus A71 and in the data set on Poliovirus 1 was over 10 µM in each case.
For `CC(C)n1ncc2c(C(=O)Nc3ccncc3)cc(-c3ccsc3)nc21`, the EC50 with Coxsackievirus B3, in the data set with Poliovirus 3, with Enterovirus A71 and in the data set on Poliovirus 1 was over 10 µM in each case.
In the case of `CC(C)n1ncc2c(S(=O)(=O)Nc3ccc(F)cc3)cc(-c3cccs3)nc21`, the EC50 in the data set on Coxsackievirus B3, with Poliovirus 3, in the data set on Enterovirus A71 and with Poliovirus 1 was over 10 µM in each case.
As to `CC(C)n1ncc2c(C(=O)Nc3ccc(F)cc3)nc(-c3cccs3)nc21`, the EC50 in the data set on Coxsackievirus B3, in the data set with Poliovirus 3, with Enterovirus A71 and in the data set with Poliovirus 1 was over 10 µM in each case.
With `CC(C)n1ncc2c(C(=O)Nc3ccc(F)cc3Br)cc(-c3cccs3)nc21`, the EC50 in the data set on Coxsackievirus B3, in the data set with Poliovirus 3, with Enterovirus A71 and in the data set with Poliovirus 1 was over 10 µM each time.
